Bioassay records (PubChem)
APP transl inh = inhibitors of APP translation via 5'UTR reporter, primary screen, APP 5'UTR luciferase, SH-SY5Y cells | SH-SY5Y APP 5'UTR-luciferase reporter, luminescence | inhibition, % at 2 µM | actives 0.82% (n = 190,000);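 active = inhibition above a set limit, derived from the sample mean plus 3 SD, cut at about 45% in these data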
aSyn 5UTR inh = MLPCN primary screen, SNCA 5' untranslated region | alpha-synuclein 5'UTR reporter, inhibitor activity | inhibition, % (tested at 7.5 µM) | actives 0.82% (n = 300,000) | AID 1813, 2009; in the data active = inhibition above about 60%;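 note: H4 neuroglioblastoma cells stably carrying SNCA 5'UTR luciferase fusion; 0% = DMSO wells and 100% = positive control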
Jurkat NFkB inh = inhibitors of induced NF-kB luciferase reporter, primary screen, TCR NF-kB activation inhibitor project, cell-based, luminescence, uHTS; Jurkat, PMA/ionomycin-induced NF-kB luciferase reporter; AID 435003, 2010; actives 0.53% (n = 330,000); inhibition, % at 4 µM; in the data active = inhibition above about 50%
697 NFkB inh = inhibitors of PMA/ionomycin-induced NF-kB reporter, 697 cells, primary screen, B-cell NF-kB inhibitor project, cell-based, luminescence, uHTS; actives 0.33% (n = 330,000); 697 B-cell NF-kB luciferase reporter, 16 h; inhibition, % at 4 µM; AID 435022, 2010; in the data active = inhibition above about 35%
Hep lipid drop = inhibitors of hepatocyte lipid droplet formation, primary screen, imaging, high-throughput imaging, BODIPY stain; AML12 mouse hepatocytes, oleate lipid droplets; inhibition, % at 6.5 µM; actives 0.4% (n = 240,000); AID 1656, 2009;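 active = lipid droplet intensity inhibited by at least 50%, with more than 500 cells counted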
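System: AML12 hepatocytes (mouse). Probe or stimulus: oleic acid at 100 µM to induce lipid droplet formation. Times: overnight treatment with compound plus oleate. Detection: Image-based BODIPY and DAPI two-channel analysis. Evaluation: percent inhibition of filter-corrected integrated lipid droplet intensity per well.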
H9c2 TAG inh = inhibitors of triacylglycerol accumulation, primary screen, cell-based, uHTS, fluorescence, H9c2; inhibition, % at 12.5 µM; H9c2 cells, Nile Red lipid (TAG) fluorescence; cells loaded with 200 µM oleic acid; actives 0.66% (n = 230,000); AID 651582, 2012;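 active = pattern-corrected inhibition of lipid staining of at least 50% with the nuclear-stain viability signal not falling by more than 50%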;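 note: 0% = DMSO wells and 100% = triacsin C control wells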
* marks the source's active call; other numbers are inactive results; x = no result given. Shown are actives, neighbours in structure and some others; about 1.9% of the full set was active somewhere.

SMILES | APP transl inh | aSyn 5UTR inh | Jurkat NFkB inh | 697 NFkB inh | Hep lipid drop | H9c2 TAG inh
CCN(CC)CCCNC(=S)N1CCN(c2nc(-c3ccc(F)cc3)cs2)CC1 | x | 132.8* | 1.1 | -12.8 | -10.0 | 42.8
O=C(CSc1cccc2cccnc12)N/N=C/c1ccc(O)cc1 | x | 17.9 | 2.6 | 2.0 | -3.1 | -8.4
Fc1cccc(Cc2noc(CN3CCCCC3c3ccccn3)n2)c1 (stereo unspecified) | 0.7 | 24.7 | -17.0 | -8.0 | -10.5 | -10.6
Oc1ccc(N=Nc2ccc3c(c2)OCCO3)c2ncccc12 | x | 39.5 | 27.5 | -152.8 | 6.7 | 78.5*
COc1ccc(CNC(=O)COC(=O)[C@H](Cc2ccccc2)NC(=O)c2cccs2)cc1 | x | x | -0.1 | -10.4 | x | 23.1
CN1CCN(C(=O)c2cccc(-c3cc(O)c4ncccc4c3)c2)CC1 | x | x | -9.8 | -13.1 | x | x
CC(C)=CCn1c2ccc(NC(=S)NC3CC3)cc2c(=O)n1C | x | x | x | x | x | 4.6
CCOC(=O)Cc1csc(/N=C/c2c(O)n(-c3ccc(C)c(C)c3)c(=O)c3ccccc23)n1 | 22.5 | 105.0* | 21.2 | 13.3 | -21.0 | x
CC(C)(C)c1cc(CCC(=O)NNC(=S)NC(=O)c2ccccc2)cc(C(C)(C)C)c1O | 44.4 | 65.8* | -1.3 | -28.3 | 9.1 | 17.5
O=C(NC(=S)NNC(=O)[C@H]1C[C@@H]1c1ccccc1)c1cccc(F)c1 | x | 67.2* | 0.5 | 6.1 | -5.7 | 2.8
N/C(=N\OC(=O)c1cccc2ccccc12)c1ccccn1 | x | 101.8* | -66.9 | -219.7 | -2.9 | 5.0
CC1=C(C)/C(=N\OS(=O)(=O)c2ccc(C)cc2)C=CC1=O | 90.4* | x | x | x | 5.5 | 74.6
COC(=O)c1cccc(Cn2c(Cl)c(/C=N/Nc3ccccc3C)sc2=O)c1 | 45.6* | -2.1 | x | x | 1.9 | x
CC(/C=C1\SC(=O)N(CCCC(=O)O)C1=O)=C\c1ccccc1 | 78.5* | 102.5* | x | x | 0.9 | x
Nc1c(Cl)cc(-c2[nH]c3cc(C(=O)NCCO)ccc3c(=O)c2O)cc1Cl | x | -9.0 | 2.2 | -8.9 | -1.1 | -3.4
CCOc1ccc(-c2cc(C(=O)N/N=C(\C)c3cccnc3)c3ccccc3n2)c(OCC)c1 | x | 47.4 | 3.6 | -37.4 | -9.8 | -14.9
CCC(C)Nc1nc(-c2ccccn2)nc2ccccc12 (stereo unspecified) | x | 68.6* | -6.0 | -18.2 | x | x
O=C(CN1CCC(NC(=O)c2cccc(F)c2)CC1)Nc1ccc(Br)cc1 | x | 67.9* | -33.1 | -69.0 | 5.5 | -2.1
CCCc1cc(-c2nc(N)ncc2-c2ccc3c(c2)OCCCO3)c(O)cc1OC | -8.1 | 61.7* | 11.6 | -10.3 | 2.3 | -0.1
CCCOC(=O)Nc1cc(OC)ccc1[N+](=O)[O-] | -0.3 | -59.2 | 4.6 | -7.1 | 5.3 | 15.8
NC(Cc1ccc(C(F)(F)F)cc1)c1csc(NC(=O)Nc2ccccc2Oc2ccccc2)n1 (stereo unspecified) | x | x | x | x | x | 127.6
Cn1nc(CC(=O)N2CCN(c3ccccc3)CC2)c2ccccc2c1=O | -20.3 | 13.3 | 6.0 | 6.0 | 1.4 | 0.6
COc1ccc(Br)cc1/C=C/C(=O)Nc1ccc(C)cc1 | -14.9 | -86.3 | -15.0 | 28.6 | -2.2 | x
CC(S(=O)(=O)c1ccccc1)S(=O)(=O)c1ccccc1 | x | x | x | x | x | 3.1
CN(CCOc1ccc(Cl)cc1)C(=O)C1CCN(C(=O)c2ccc(Cl)cc2)CC1 | x | 12.9 | 5.9 | -25.3 | -1.1 | -13.5
SMILES | APP transl inh | aSyn 5UTR inh | Jurkat NFkB inh | 697 NFkB inh | Hep lipid drop | H9c2 TAG inh
COc1ccc(/C=N/NC(=O)c2cccnc2)cc1CSc1nc2ccccc2s1 | 54.5* | 54.3 | 34.2 | -35.8 | -18.7 | x
O=C(N/N=C/c1ccccc1O)C1CC(=O)N(c2ccc(Cl)cc2)C1 (stereo unspecified) | x | 83.3* | 1.3 | -6.5 | 9.7 | 20.3
CCN(CC)c1ncnc2c1ncn2[C@H]1CN(C2CCCC2)C[C@@H](CO)O1 | x | x | x | x | x | 2.0
CC(=O)NS(=O)(=O)c1ccc(NC(=O)c2ccccn2)cc1 | 9.0 | -16.3 | -2.6 | 6.1 | -5.6 | 5.6
CN1CCN(Cc2cn(C)nc2-c2ccccc2F)CC1c1ccccc1 (stereo unspecified) | -6.3 | 18.3 | -1.7 | 20.9 | -2.3 | -3.2
CN(C)c1ccc(/C=N/Nc2cccc(C(=O)O)c2)cc1 | x | 77.0* | 21.9 | -47.4 | 20.0 | x
COc1ccc(/C=C/c2cc(C(=O)O)c3ccccc3n2)cc1 | x | 80.6* | 18.5 | -90.4 | 13.2 | 0.6
COC(=O)C1=C(CN2CCc3ccccc32)NC(=O)NC1c1cc(C)ccc1C (stereo unspecified) | -1.6 | 31.6 | -15.3 | -6.9 | 1.1 | -8.3
COc1ccc(-c2csc3ncnc(N4CCN(c5ccc(OC)cc5)CC4)c23)cc1 | x | -3.4 | 2.3 | -46.8 | 2.6 | -18.0
Cc1ccnc(NC(=O)CCC(=O)c2cccs2)c1 | x | 84.0* | -31.4 | -146.3 | x | -8.2
O=C(c1cc(C2CCCCN2C(=O)CCCc2ccccc2)on1)N1CCOCC1 (stereo unspecified) | x | x | x | x | x | -4.6
C=CCOC(=O)C1=C(C)NC(SCC)=C(C#N)C1c1ccc(Cl)cc1 (stereo unspecified) | -10.2 | 67.0* | 11.5 | 18.3 | x | -3.4
Fc1ccc(-n2nnc(-c3cnc4ccccc4c3)n2)cc1 | -98.4 | 93.8* | -46.0 | -154.7 | -2.9 | -4.6
CC(=O)Nc1cncc(-c2cccc(C(=O)N3CCOCC3)c2)n1 | x | x | x | x | x | 4.9
Cc1n[nH]c(C)c1CCCCOc1ccccc1[N+](=O)[O-] | x | 9.0 | -16.5 | -60.8 | -0.8 | x
COc1ccc(-c2oc3ncn(CCN4CCOCC4)c(=N)c3c2-c2ccc(OC)cc2)cc1 | 10.7 | 74.2* | -10.2 | -28.7 | -6.3 | -47.1
COc1ccccc1C(=O)NNC(=S)NC(=O)c1cccs1 | x | 73.2* | 1.5 | 19.2 | 4.8 | 5.3
O=C(CN1CCCCC1)Nc1cccc(-n2cnnn2)c1 | 19.9 | 13.7 | 9.7 | -5.9 | 1.1 | 8.6
O=C(Nc1nnc(SCC(=O)N2CCCc3ccccc32)s1)c1cccc2ccccc12 | -7.5 | -20.0 | -7.3 | 6.4 | -0.9 | x
CCOC(=O)c1cccc(NC(=O)/C=C/c2ccc3c(c2)OCO3)c1 | 14.0 | 105.8* | 13.9 | -37.7 | 10.1 | -4.7
CC(C)c1nc2sc3c(NCc4ccco4)ncnc3c2c2c1COC(C)(C)C2 | 0.5 | 71.0* | 4.3 | -5.9 | x | 17.6
COc1ccc(/C=N/OCC(=O)Nc2cc(C)on2)cc1OC | -9.9 | -1.0 | 2.0 | 15.4 | 3.1 | x
COc1ccc(OC)c(Nc2c3ccccc3nc3ccccc23)c1 | x | -25.6 | 31.2 | -67.2 | 3.5 | x
CN(C)Cc1csc(NC(=O)Nc2ccccc2Oc2ccccc2)n1 | x | x | x | x | x | 9.0
NNC(=O)c1[nH]c2ccccc2c1-c1ccccc1 | x | 95.7* | 6.8 | 6.4 | 15.4 | x
c1ccc(-c2nnc(-c3ccccn3)nc2NC2CCCCC2)cc1 | 76.7* | 101.2* | 47.7 | -41.8 | -115.5 | -131.7
